Activity calls are given as the source filed them. No cut-off for these calls is given here.
Tests used:
[1] = test system: Mycobacterium tuberculosis; assay: Antimycobacterial activity against PanC deficient Mycobacterium tuberculosis H37RvMA assessed as growth inhibition up to 2 mM after 7 to 14 days; type: functional
Outline: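 panC conditional knockdown (<5% wild-type PanC) grown to OD600 ~0.2 in 7H9 with Hyg 50 μg/mL, Km 25 μg/mL, Gm 5 μg/mL, diluted 500-fold. 2-fold serial dilutions from 4 mM starting concentration in 7H9 with half-strength antibiotics, with or without ATc (20 ng/mL) alone or ATc plus pantothenate (50 μg/mL). 37 °C, growth scored visually at 7, 10, 14 days.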

[2] = test system: Mycobacterium tuberculosis; assay: Antimycobacterial activity against wild type Mycobacterium tuberculosis H37RvMA assessed as growth inhibition up to 250 uM after 7 to 14 days; type: functional
Outline: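 H37RvMA grown in 7H9 to OD600 ~0.2, diluted 500-fold into wells holding 2-fold serial compound dilutions (starting concentration 4 mM) in 7H9. Incubated at 37 °C. Growth was read by eye on days 7, 10 and 14.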

Pantothenate synthetase = biological target: T1, Pantothenate synthetase (Mycobacterium tuberculosis, UniProt P9WIL5); assay: Competitive inhibition of Mycobacterium tuberculosis recombinant PanC expressed in Escherichia coli BL21 (DE3) using pantoic acid and ATP as substrate by Michaelis-Menten equation analysis
T1 sequence (P9WIL5 whole entry): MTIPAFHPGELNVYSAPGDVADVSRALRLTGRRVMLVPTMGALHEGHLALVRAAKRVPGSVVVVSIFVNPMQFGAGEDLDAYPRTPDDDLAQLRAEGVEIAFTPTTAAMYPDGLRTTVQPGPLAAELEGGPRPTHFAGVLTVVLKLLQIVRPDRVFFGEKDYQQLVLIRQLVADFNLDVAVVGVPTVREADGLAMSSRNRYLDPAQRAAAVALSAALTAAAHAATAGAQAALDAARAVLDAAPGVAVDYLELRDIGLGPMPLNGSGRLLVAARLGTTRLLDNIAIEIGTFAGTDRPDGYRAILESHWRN
Outline: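 N-terminal His6 PanC (pET28b, BL21(DE3), Ni-NTA purified), 400 nM. Continuous MesG pyrophosphate-coupled assay with pyrophosphatase and purine nucleoside phosphorylase, A360, 25 °C. Buffer 100 mM HEPES pH 8.0, 10 mM MgCl2, up to 5% DMSO. Pantoic acid varied 50–300 μM at 2.6 mM ATP, 2.4 mM β-alanine, several fixed inhibitor levels, PanC-initiated. Initial rates fit to the competitive equation for Ki.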

CC(C)(C)[C@@H](O)C(=O)NS(=O)(=O)OC[C@H]1O[C@@H](n2cnc3c(N)ncnc32)[C@H](F)[C@@H]1O
growth inhibition (GI) [1]: inactive | growth inhibition (GI) [2]: inactive | Ki (Pantothenate synthetase): 990 nM

CC(C)(C)[C@@H](O)C(=O)NS(=O)(=O)OC[C@H]1C[C@@H](n2cnc3c(N)ncnc32)[C@H](O)[C@@H]1O
growth inhibition (GI) [1]: inactive | growth inhibition (GI) [2]: inactive | Ki (Pantothenate synthetase): 870 nM

CC(C)(C)[C@@H](O)C(=O)NS(=O)(=O)OC[C@H]1O[C@@H](n2cnc3c(N)ncnc32)[C@H](O)[C@@H]1O
growth inhibition (GI) [1]: inactive | growth inhibition (GI) [2]: inactive | Ki (Pantothenate synthetase): 270 nM

CC(C)(CO)[C@@H](O)CNS(=O)(=O)NC[C@H]1O[C@@H](n2cnc3c(N)ncnc32)[C@H](O)[C@@H]1O
growth inhibition (GI) [1]: inactive | growth inhibition (GI) [2]: inactive | Ki (Pantothenate synthetase): 3470 nM

CC(C)(C)[C@@H](O)C(=O)NS(=O)(=O)OC[C@H]1O[C@@H](n2cnc3c(N)ncnc32)[C@@H](O)[C@@H]1O
growth inhibition (GI) [1]: inactive | growth inhibition (GI) [2]: inactive | Ki (Pantothenate synthetase): 1730 nM
